Measurements published in ChEMBL document CHEMBL4513216, “Probing the Open Global Health Chemical Diversity Library for Multistage-Active Starting Points for Next-Generation Antimalarials” (ACS Infect Dis, 2020).

Assay: Toxicity liver stage against HepG2, at 10uM
Assay type: cell-based
Set-up: test concentration 10 uM, cell line HepG2-A16-CD81EGFP
Details: human, HepG2-A16-CD81EGFP cells; read-out: INHIBITION
How it was run: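 Uninfected HepG2-A16-CD81EGFP cells, 3 × 10^3 per well, 1536-well, plated on prespotted compound at 10 μM final, parasite-free screening media added to match infected plates; puromycin 10 μM positive, DMSO 0.5% negative; run in parallel with 48 h PbLuc assay at 37 °C, 5% CO2; viability by CellTiter-Glo luminescence, normalized to controls.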

SMILES | cytotoxicity at 10 µM [%]
Cc1noc(C)c1CC(=O)NCc1ccnc(OCC(F)(F)F)c1 | -7.83
Cc1nc(-c2ccsc2)ccc1C(=O)O | -13.8
COCCNC(=O)c1cc(OC)ccc1Br | -4.2
CCCc1noc(CCC(=O)N2CCCC2c2noc(C3CC3)n2)n1 (stereo not drawn) | -9.98
CCCc1nnc(NC(=O)Cc2c(C)nc(C)[nH]c2=O)s1 | -10.7
CN(C)Cc1nnc(C2CCN(c3ncccc3Cl)CC2)n1C1CC1 | -2.57
OC(CNc1nc(C2CCCC2)nc2c1CCNCC2)C(F)(F)F (stereo not drawn) | -4.78
COc1ccc(Cl)cc1C(=O)N(C)Cc1cc(C)on1 | -22.9
CCOc1ccccc1C(=O)N1CCCC(c2nccn2CCOC)C1 (stereo not drawn) | 1.1
Cc1nc(COC[C@H]2CCC[C@@]23CN(C(C)C)CCO3)cs1 | -86.7
O=C1CCNc2ncc(-c3cccc(Cl)c3)cc2CN1C1CC1 | 8.55
Cc1cc(NC(=O)NCCOc2ccc(Cl)cn2)no1 | 9.08
CC1c2cccn2CCN1C(=O)CCc1nc(C2CC2)no1 (stereo not drawn) | -2.13
c1ccc(Cc2nnc(CN3CCc4cncnc4C3)o2)cc1 | -4.48
CNC(=O)N1CCOCC1c1c(C)nn(C)c1C (stereo not drawn) | -7.11
Cc1[nH]ccc1C(=O)N1CCCN1C(=O)OC(C)(C)C | -6.49
CC(NC(=O)N1CCCN(C)CC1)c1ccc(S(N)(=O)=O)cc1 (stereo not drawn) | -11.7
Cc1nc(C2CCCN2CC(=O)N2CCCc3ccccc32)no1 (stereo not drawn) | -8.7
CNc1cc(CCNC(=O)C2CCCC2)nc(-c2ccccn2)n1 | 1.76
O=C(NCc1cnc2n1CCN(CC1CCOCC1)C2)c1ccno1 | -101
Cc1nc2c(c(NCc3nc4ccccc4s3)n1)CCNCC2 | -37.8
Cc1cc(NCCCNS(C)(=O)=O)nc2ccccc12 | -4.69
Cc1ccsc1C(Cn1ccnc1-c1ccccc1C(=O)O)N(C)C (stereo not drawn) | -2.86

SMILES | cytotoxicity at 10 µM [%]
CSc1ccc(CN2CCC(CCC(=O)Nc3ccccc3)CC2)cc1 | 6.8
COCCN1CCc2cc(C(=O)O)c(-c3ccoc3)nc2CC1 | -75.6
COc1ccc(C)cc1CN1CCCC1Cn1nc(C)nc1C (stereo not drawn) | 6.57
Cc1nc(N2CCOc3ccc(CO)cc3C2)c2nc(C)oc2n1 | 7.91
CNC(=O)c1cc(C2CCCN2)n[nH]1 (stereo not drawn) | -11.9
Cc1nnc(NC(=O)NCc2ccc(N3CCN(C)CC3)nc2)s1 | -7.91
CCN(C)S(=O)(=O)NCC(O)c1c(Cl)cccc1Cl (stereo not drawn) | 8.17
CC(=O)N1CCCC1(C)c1nc(C)no1 (stereo not drawn) | 2.71
Cc1cncc(NCC(O)c2ccco2)n1 (stereo not drawn) | 5.58
COc1ccc(OC)c(-c2cc(C(=O)NCC3(CO)CC3)n(C)n2)c1 | -2.46
CC(C)(C)NC(=O)c1cnc(C(C)(C)C)s1 | 3.72
O=C(O)CC(NC(=O)c1cc(Br)c[nH]1)c1ccccc1 (stereo not drawn) | 1.22
Cc1ccc(F)cc1-n1c(COC(C)C)n[nH]c1=O | 4.72
Cc1cc(N2CCC(NCCOc3ccccc3)CC2)nc(C)n1 | -6.11
c1cnc(N2CCCC(c3n[nH]c4ncccc34)C2)nc1 (stereo not drawn) | -0.64
O=C(c1ccccn1)N1CCn2cnc(COCC3CC3)c2C1 | 11.4
NC(=O)NCC(=O)N1CCCC(OCc2cccnc2)C1 (stereo not drawn) | -1.53
Cc1nn(C)c(C)c1S(=O)(=O)N1C[C@@H]2C[C@@H](C)O[C@@H]2C1 | 0.788
Cn1ccnc1CN1CCCN(C(=O)C2(C#N)CCCCC2)CC1 | -2.84
Cn1cc(CN(Cc2cccc(-n3cccn3)c2)C2CC2)cn1 | -15.4
Cc1ccc(C2CCCN2S(=O)(=O)N(C)CCc2ccccn2)o1 (stereo not drawn) | -5.31
O=C(O)c1cc2c(c(S(=O)(=O)N(CCCO)c3ccccc3)c1)CCC2 | 6.58
Cc1nn(C2CCCCC2)c2nc(C(C)(C)CN3CCOCC3)[nH]c12 | -3.64

SMILES | cytotoxicity at 10 µM [%]
CNc1cccc(CC2COCCN(C(=O)c3cccnc3)C2)n1 (stereo not drawn) | -1.99
O=C(NCCc1nc(C2CC2)no1)[C@H]1CNC[C@H](C(=O)N2CCCC2)C1 | -107
CC(NCC1(N(C)C)CCOCC1)c1ccc(SC(F)F)cc1 (stereo not drawn) | -0.79
COCc1nc(CN2CCOC(CN(C)c3cccnn3)C2)cs1 (stereo not drawn) | 1.55
CN(C)c1nc(NCc2cccnc2N)ncc1F | -2.11
COCC(c1ccccn1)N(C)C(=O)c1cc(-c2cccn2C)n[nH]1 (stereo not drawn) | -3.39
Cc1noc(CN(C)c2nc(-c3ccco3)nc3c2CCN(C)CC3)n1 | -0.0198
Cc1csc2ncnc(N3CCCC(Cn4cc(C(C)(C)O)nn4)C3)c12 (stereo not drawn) | 2.74
O=c1[nH]c2ccccc2cc1CN(Cc1ccccn1)CC1CCCO1 (stereo not drawn) | -4.84
CCc1nnsc1C(=O)NCCC1CN(C(C)C)CCO1 (stereo not drawn) | -7.07
Cc1ncc(S(=O)(=O)Nc2ccnn2C(C)C)[nH]1 | 9.68
CN(C)C1COC2(CCN(Cc3ccc4c(c3)OCO4)CC2)C1 (stereo not drawn) | -5.19
CCCn1nnnc1CSc1nccn1C | -3.39
CN(C)C1(CNC(=O)c2c(O)cc(Cl)cc2Cl)CCOCC1 | -9.46
Cc1nc2ccccn2c1CC(=O)N[C@@H]1CC[C@@H](N2CCOCC2)[C@@H]1O | -1.68
CC(Cc1cncs1)Nc1ncnc2cccc(F)c12 (stereo not drawn) | 17.5
COCCO[C@H]1CCN(C(=O)NC2CC2)[C@H]1Cc1cnn(C)c1 | 8.36
COC(=O)c1cnc(/C=C/c2ccc(C(=O)O)cc2)s1 | 2.56
CNC(=O)NC(=O)CN1CCCN(CC(F)(F)F)CC1 | -2.37
Cc1nc[nH]c1CN1CCOC(c2ccc(Cl)c(Cl)c2)C1 (stereo not drawn) | 0.833
CC(C)NC(=O)NCc1ccccc1NS(=O)(=O)c1ccccc1 | 9.6
Cn1cccc1C(=O)N1C[C@@H]2CCCO[C@@H]2[C@H](N2CCOCC2)C1 | -1.19
Cc1nc(C)c(C(=O)N2CCCC(c3cnccn3)C2)s1 (stereo not drawn) | -20.6

SMILES | cytotoxicity at 10 µM [%]
O=C(CCc1nc2cc(Br)cnc2[nH]1)NCCN1CCOCC1 | 5.08
Cc1ccc(-c2cc(N)c(=O)n(C(C)C(=O)NC(C)C)n2)o1 (stereo not drawn) | -6.69
CCOC(=O)C1(Cc2ccc(Cl)cc2)CCN(Cc2ncc[nH]2)CC1 | -2.36
O=C(c1cccc(-n2cnnc2)c1)N1C[C@@H](O)[C@H](N2CCOCC2)C1 | 2.26
CC(=O)N(Cc1ncc(C(C)C)o1)C1CCN(CCC#N)C1 (stereo not drawn) | -6.39
Cc1ccc2c(c1)c(Sc1ccccc1)c(CC(=O)O)n2C | 3.56
Cc1noc(CNC(=O)CN(C)c2nc3c(C)ccc(C)c3s2)n1 | 55.7
Cc1cccc(CN2C(=O)CC[C@@H]3[C@H]2CCN3Cc2ccc(F)cc2)n1 | -72.1
Cc1cc(NCCS(C)(=O)=O)nc2ccccc12 | 0.748
Cc1noc(C)c1CCCNC(=O)Nc1ccc2c(c1)CC(=O)N2 | -16
Cc1cccnc1CN1CC[C@@](C)(O)[C@H](Oc2ccccc2)C1 | -9.11
CC1CCc2nn(CCNC(=O)C3CCCC3)c(=O)cc2C1 (stereo not drawn) | 7.71
Cn1cc(-c2csc(N3CCOCC3)n2)cn1 | 0.469
COc1cccc(N2CCN(C(C(=O)O)c3ccc(OC)nc3)CC2)c1 (stereo not drawn) | 14.5
CCOCC(=O)N1CCn2cc(CN(C)Cc3ccco3)nc2C1 | 4.73
O=C(CCCSc1ccc(NC(=O)C2CC2)nn1)NCC1CCCO1 (stereo not drawn) | -4.45
CC(C)C(=O)N1CCc2nc(C(=O)Nc3cccnc3)sc2CC1 | 12.5
CCC(C)NC(=O)Nc1ccc(CN2CCOC2=O)cc1 (stereo not drawn) | 10.5
CN(CC(=O)NCC(CCO)c1ccccc1)C(=O)OC(C)(C)C (stereo not drawn) | -6.58
Cc1ccc(OCC(O)COC2CCOCC2)c(Cl)c1 (stereo not drawn) | -5.27
Cc1cc(=O)n(CC(=O)Nc2ccc(Cl)cc2)nc1C | -1.74
Cc1ccc(C(=O)O)cc1-c1cccc2c1CCNC2 | 7.56
CNC(=O)[C@@H](c1ccccc1OC)N1CCC[C@H]1C(=O)N1CC[C@@H](O)C1 | -2.71

SMILES | cytotoxicity at 10 µM [%]
O=C(Nc1ccc(CC(=O)N2CCSCC2)cc1)NC1CC1 | -2.42
CSCC[C@@H](CO)n1ccnc1-c1ccc(C)o1 | 7.02
CC(=O)Nc1nc(-c2ccccc2)c[nH]1 | -1
CNC(=O)COC(=O)c1cccc(-n2ccc(C(F)(F)F)n2)c1 | -39.5
CN(C(=O)c1cccnc1)C1CCCN(CCc2ccccc2)C1 (stereo not drawn) | -3.59
O=C(NCC(O)c1ccc(F)c(F)c1)c1cccnc1O (stereo not drawn) | -13.6
c1ccc(CCCN2CCN(CCn3cncn3)CC2)cc1 | -11.3
CC(=O)NCCC(=O)NC1(c2ccc(Cl)c(Cl)c2)CC1 | 7.49
CCCN1CCCC2(CCN(Cc3noc(C4CCCC4)n3)C2)C1=O (stereo not drawn) | 0.603
O=C(c1ccoc1)N1CC[C@H]2[C@H]1CCN2S(=O)(=O)C1CC1 | -139
COCCN1CC(Nc2nc(C3CCCC3)nc3c2cnn3C)CC1=O (stereo not drawn) | -1.18
N#Cc1ccc(CN2CCNC(=O)C2c2cccs2)cc1 (stereo not drawn) | -2.89
CCc1ncnc2c1CCN(C(=O)c1ccccn1)CC2 | 2.43
CN(C)CC1CN(Cc2coc(-c3ccccc3Cl)n2)CCO1 (stereo not drawn) | -1.15
Cc1ccc(NC(=O)c2cccc(N(C)C)c2)nc1 | 8.77
Cc1cc(C)nc(N2CCC(C(=O)O)(n3ccc(C(C)(C)C)n3)CC2)n1 | -5.6
O=C(CN1CCOC1=O)N1CCC2(CCc3ccccc32)CC1 | -15.8
CO[C@H]1CCN(c2nnc(C)s2)C[C@@H]1Cc1ccccc1 | 11.8
NCCCNS(=O)(=O)Cc1ccc(Br)cc1 | -0.447
NC(=O)NC(CC(=O)NCCc1cccc(F)c1)c1cccs1 (stereo not drawn) | 1.55
Cc1ccc(-c2nc(CC(=O)NCC3CCCN(C(C)C)C3)cs2)o1 (stereo not drawn) | -53.2
